molecular target: T1, Follicle-stimulating hormone receptor (Homo sapiens) (UniProt P23945); test: In vitro inhibition of maximum response on CHO-K1 cells expressing human Follicle stimulating hormone receptor at 1E-5M; format: functional, cell-based
T1 sequence (whole entry): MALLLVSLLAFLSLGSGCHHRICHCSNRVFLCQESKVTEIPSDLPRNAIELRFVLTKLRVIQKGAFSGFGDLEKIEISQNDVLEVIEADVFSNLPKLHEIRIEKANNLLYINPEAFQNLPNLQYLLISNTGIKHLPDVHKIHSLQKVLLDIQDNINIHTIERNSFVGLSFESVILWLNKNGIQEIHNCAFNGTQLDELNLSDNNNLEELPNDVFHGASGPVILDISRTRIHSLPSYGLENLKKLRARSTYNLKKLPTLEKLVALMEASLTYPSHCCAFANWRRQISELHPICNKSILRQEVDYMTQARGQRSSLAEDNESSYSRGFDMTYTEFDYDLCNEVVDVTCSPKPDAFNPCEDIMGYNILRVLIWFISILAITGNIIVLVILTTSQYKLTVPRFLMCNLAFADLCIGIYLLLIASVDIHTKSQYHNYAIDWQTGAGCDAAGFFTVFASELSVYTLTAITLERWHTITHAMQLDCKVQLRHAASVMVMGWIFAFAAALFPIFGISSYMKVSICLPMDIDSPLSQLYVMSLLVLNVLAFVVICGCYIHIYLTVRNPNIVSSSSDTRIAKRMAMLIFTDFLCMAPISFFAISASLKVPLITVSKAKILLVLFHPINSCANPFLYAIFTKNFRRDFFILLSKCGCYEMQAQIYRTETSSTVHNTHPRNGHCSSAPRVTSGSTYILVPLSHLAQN

Q: How did the inhibition turn out when CC(=O)N1c2ccc(C(=O)Nc3ccc(-c4ccccc4)cc3)cc2C(C)(c2ccccc2)CC1(C)C (stereo not given) was run?
A: The inhibition was 44%.

Q: CC(=O)N1c2ccc(OCCc3ccccc3)cc2C(C)(c2ccccc2)CC1(C)C (stereo not given) was tested. Which inhibition did it give?
A: The inhibition was 80%.

Q: For CC(=O)N1c2ccc(C(=O)NCc3cccs3)cc2C(C)(c2ccccc2)CC1(C)C (stereo not given), which inhibition is on record?
A: Its inhibition is 25%.

Q: For CC(=O)N1c2ccc(NC(=O)c3ccc(-c4ccc(C(C)(C)C)cc4)cc3)cc2C(C)(c2ccccc2)CC1(C)C (stereo not given), which inhibition is on record?
A: Its inhibition is 74%.

molecular target: T2, Follicle-stimulating hormone receptor (Homo sapiens, UniProt P23945); test: In vitro inhibition of maximum response on CHO-K1 cells expressing human Follicle stimulating hormone receptor; format: functional, cell-based
T2 sequence (P23945 whole entry): T1 sequence (whole entry)
In short: (§1)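 Antagonist-mode assay in CHO cells expressing human FSH receptor with a luciferase reporter: cells are stimulated with FSH and test compound is added. IC50 values come from duplicate measurements and represent at least two independent experiments; the SD of pIC50 is typically below 0.2. Compounds are scored "n.a." (not active) where no antagonism is seen.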

Q: For CC(=O)N1c2ccc(NC(=O)COC(C)(C)C)cc2C(C)(c2ccccc2)CC1(C)C (stereo not given), which IC50 is on record?
A: Its IC50 is 76 nM.

Q: For CC(=O)N1c2ccc(NS(=O)(=O)Cc3ccccc3)cc2C(C)(c2ccccc2)CC1(C)C (stereo not given), which IC50 is on record?
A: Its IC50 is 2800 nM.

Q: With CC(=O)N1c2ccc(NC(=O)Nc3ccccc3)cc2C(C)(c2ccccc2)CC1(C)C (stereo not given) as the molecule, how does the IC50 read?
A: Its IC50 is 580 nM.

Q: With CC(=O)N1c2ccc(NC(=O)c3cccc(-c4ccccc4)c3)cc2C(C)(c2ccccc2)CC1(C)C (stereo not given) as the molecule, how does the IC50 read?
A: Its IC50 is 9 nM.

Q: For COc1ccccc1C1(C)CC(C)(C)N(C(C)=O)c2ccc(NC(=O)c3ccc(-c4ccccc4)cc3)cc21 (stereo not given), which IC50 is on record?
A: The IC50 was 170 nM.

Q: How did the IC50 turn out when CC(=O)N1c2cc(C)c(NC(=O)c3ccc(-c4ccccc4)cc3)cc2C(C)(c2ccccc2)CC1(C)C (stereo not given) was run?
A: The IC50 was 5 nM.

Q: Which IC50 does the source give for CC(=O)N1c2ccc(NC(=O)c3ccc(Cl)cc3)cc2C(C)(c2ccccc2)CC1(C)C (stereo not given) here?
A: The IC50 was 31 nM.

Q: How did the IC50 turn out when CC(=O)N1c2ccc(NC(=O)c3ccccc3-c3ccccc3)cc2C(C)(c2ccccc2)CC1(C)C (stereo not given) was run?
A: The IC50 was 25 nM.

Q: Which IC50 does the source give for CC(=O)N1c2ccc(NC(=O)c3ccco3)cc2C(C)(c2ccccc2)CC1(C)C (stereo not given) here?
A: The IC50 was 27 nM.

Q: Which IC50 does the source give for CC(=O)N1c2ccc(NC(=O)c3ccc(-c4ccccc4)cc3)cc2C(C)(c2ccccc2)CC1(C)C (single isomer, unassigned; isomer II) here?
A: The IC50 was 4 nM.

Q: For CC(=O)N1c2ccc(NC(=O)c3ccc(-c4ccccc4)cc3)cc2C(C)(c2ccc(O)cc2)CC1(C)C (stereo not given), which IC50 is on record?
A: The IC50 was 240 nM.

Q: For CC(=O)N1c2ccc(OCc3ccc(-c4ccccc4)cc3)cc2C(C)(c2ccccc2)CC1(C)C (stereo not given), which IC50 is on record?
A: Its IC50 is 166 nM.

Q: With CC(=O)N1c2ccc(NC(=O)c3ccc(-c4ccccc4)cc3)cc2C(C)(c2ccccc2)CC1(C)C (stereo in doubt; 10) as the molecule, how does the IC50 read?
A: The IC50 was 28 nM.

Q: Which IC50 does the source give for COc1ccc(CCNC(=O)c2ccc3c(c2)C(C)(c2ccccc2)CC(C)(C)N3C(C)=O)cc1 (stereo not given) here?
A: Its IC50 is 1880 nM.

Q: With COc1cc(NC(=O)c2ccc(-c3ccccc3)cc2)cc2c1N(C(C)=O)C(C)(C)CC2(C)c1ccccc1 (stereo not given) as the molecule, how does the IC50 read?
A: The IC50 was 30 nM.

Q: CC(=O)N1c2ccc(NCc3ccc(C(C)(C)C)cc3)cc2C(C)(c2ccccc2)CC1(C)C (stereo not given) was tested. Which IC50 did it give?
A: The IC50 was 930 nM.

Q: CC(=O)N1c2ccc(NC(=O)c3ccc(C(F)(F)F)cc3)cc2C(C)(c2ccccc2)CC1(C)C (stereo not given) was tested. Which IC50 did it give?
A: Its IC50 is 7 nM.

Q: How did the IC50 turn out when CC(=O)N1c2ccc(OC(=O)c3ccc(-c4ccccc4)cc3)cc2C(C)(c2ccccc2)CC1(C)C (stereo not given) was run?
A: Its IC50 is 54 nM.

Q: For CCCc1ccc(C(=O)Nc2ccc3c(c2)C(C)(c2ccccc2)CC(C)(C)N3C(C)=O)cc1 (stereo not given), which IC50 is on record?
A: Its IC50 is 5 nM.

Q: For CC(=O)N1c2ccc(NC(=O)c3ccc(-c4ccccc4)cc3)cc2C(C)(c2ccc(C)cc2)CC1(C)C (stereo not given), which IC50 is on record?
A: Its IC50 is 50 nM.

species on record: Mus musculus; test: Inhibition of follicle growth (ovulation) in mouse at 10 uM concentration; format: functional
In short: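 Ex vivo culture of immature mouse follicles in the presence of FSH, with or without test compound at 10 µM. Follicle growth is compared with FSH-only follicles, and ovulation is scored as % ovulated follicles.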

Q: CC(=O)N1c2ccc(NC(=O)c3ccc(-c4ccccc4)cc3)cc2C(C)(c2ccccc2)CC1(C)C (stereo in doubt; 10) was tested. Which Inhibition did it give?
A: The Inhibition was 78%.

molecular target: T2, Follicle-stimulating hormone receptor; test: Effective concentration for maximum response on CHO-K1 cells expressing human Follicle stimulating hormone receptor; format: functional, cell-based

Q: How did the EC50 turn out when CC(=O)N1c2ccc(N)cc2C(C)(c2ccccc2)CC1(C)C (stereo not given) was run?
A: The EC50 was 4400 nM.

molecular target: T2, Follicle-stimulating hormone receptor; test: In vitro inhibition of maximum response on CHO-K1 cells expressing human Follicle stimulating hormone receptor; Not active; format: functional, cell-based; in short: as §1

Q: How did the IC50 turn out when CC(=O)N1c2ccc(NC(=O)c3ccc(-c4ccccc4)cc3)cc2C(C)(c2ccccc2)CC1(C)C (single isomer, unassigned; isomer I) was run?
A: Its IC50 is “Not Active”.

Q: How did the IC50 turn out when CC(=O)N1c2ccc(CNc3ccc(-c4ccccc4)cc3)cc2C(C)(c2ccccc2)CC1(C)C (stereo not given) was run?
A: Its IC50 is “Not Active”.

molecular target: T3, Follicle-stimulating hormone receptor (Rattus norvegicus, UniProt P20395); test: In vitro inhibition against maximum response evoked by cAMP in rat GFSHR-17 granulosa cell line; format: functional
T3 sequence (P20395 whole entry): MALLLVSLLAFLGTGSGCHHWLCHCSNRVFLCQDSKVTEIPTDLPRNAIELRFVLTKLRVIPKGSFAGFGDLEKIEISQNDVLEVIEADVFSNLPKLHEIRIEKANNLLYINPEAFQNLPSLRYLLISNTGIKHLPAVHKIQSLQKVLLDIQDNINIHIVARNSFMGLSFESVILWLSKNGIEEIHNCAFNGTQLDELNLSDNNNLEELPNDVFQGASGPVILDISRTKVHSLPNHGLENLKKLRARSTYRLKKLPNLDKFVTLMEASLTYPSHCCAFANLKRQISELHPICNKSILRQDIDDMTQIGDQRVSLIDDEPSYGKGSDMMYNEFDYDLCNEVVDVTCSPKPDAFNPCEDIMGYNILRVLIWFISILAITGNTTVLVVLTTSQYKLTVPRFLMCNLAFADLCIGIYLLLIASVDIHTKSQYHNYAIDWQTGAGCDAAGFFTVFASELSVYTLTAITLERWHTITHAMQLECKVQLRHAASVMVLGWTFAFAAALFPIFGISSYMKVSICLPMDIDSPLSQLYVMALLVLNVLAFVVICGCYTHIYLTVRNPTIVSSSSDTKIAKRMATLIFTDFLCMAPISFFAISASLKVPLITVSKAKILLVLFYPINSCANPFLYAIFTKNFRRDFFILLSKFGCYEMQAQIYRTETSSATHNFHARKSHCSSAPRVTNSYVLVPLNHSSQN
In short: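 Granulosa cell line GFSHR-17, stably expressing rat FSH receptor, incubated with FSH plus test compound; read-out is inhibition of FSH-induced cAMP production, reported as IC50.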

Q: CC(=O)N1c2ccc(NC(=O)c3ccc(-c4ccccc4)cc3)cc2C(C)(c2ccccc2)CC1(C)C (stereo in doubt; 10) was tested. Which IC50 did it give?
A: Its IC50 is 540 nM.

molecular target: T2, Follicle-stimulating hormone receptor; test: In vitro inhibition of maximum response evoked by cAMP on CHO-K1 cells expressing human Follicle stimulating hormone receptor; format: functional, cell-based
In short: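 CHO cells stably expressing human FSH receptor, run in antagonist mode. The natural ligand FSH stimulates the receptor and the test compound is added. FSH-induced cAMP production is measured as the functional read-out in place of luciferase, and an IC50 is derived.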

Q: How did the IC50 turn out when CC(=O)N1c2ccc(NC(=O)c3ccc(-c4ccccc4)cc3)cc2C(C)(c2ccccc2)CC1(C)C (stereo in doubt; 10) was run?
A: The IC50 was 10 nM.
